# Source: PubChem (Broad Institute)
# Shown are actives, neighbours in structure and some others; about 3.1% of the full set was active somewhere.
# Cneo AK release – Cryptococcus neoformans lysis via adenylate kinase release. 360,000 compounds, 0.2% hits. C. neoformans lysis, adenylate kinase release luminescence, 4 h; normalised: neutral wells 0, clomiphene wells 100. AID 651654. lysis activity, % at 15 µM;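 active = mean lysis activity across replicates of at least 80%, whatever share of replicates individually reach that level; inactive = mean lysis activity below 80%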
#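 Test system: log-phase Cryptococcus neoformans yeast cells. Input: 5 × 10^6 yeast cells/mL. Medium: fresh YPD growth medium. Doses: single dose. Incubation: static 4 h at 37 °C with compound, 1 h detection. Measured by: luminescent adenylate kinase detection reagent. Read-out: signal increase indicating cell lysis. Benchmarks: Clomiphene.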
# miR-122 sensor – inhibitors of miR-122 in Huh7 cells; 340,000 compounds, 0.3% hits; activation (reporter increase), % at 12.5 µM; Huh7 miR-122 Renilla luciferase sensor, 48 h; neutral wells = 0, positive control = 100; AID 602342;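 active = mean replicate activation score at least 90 and every replicate individually at or above 90; inconclusive = only one of the two criteria met; inactive = neither criterion met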;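 also: higher luciferase means less miR-122 activity so hits act as miR-122 inhibitors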
# DENV2 CPE – protects cells from dengue virus 2 cytopathic effect. AID 651640. CPE inhibition, % at 9.99 µM. 350,000 compounds, 1.7% hits. DENV2-infected cells, cytopathic effect rescue, plate reader; in the data active = CPE inhibition above about 20%, passing the limit was not always enough; inconclusive = no clear call, values can overlap the other calls; tested in BHK-21 cells;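 also: 0% = median of neutral control wells and 100% = median of positive control wells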
# E-selectin induc – induces E-selectin expression in human endothelial cells; P16581; HUVEC E-selectin immunofluorescence imaging; normalized: neutral wells 0, TNF-alpha wells 100; activation, % at 7.58 µM; 260,000 compounds, 0.37% hits;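 active = mean E-selectin-positive cell signal at least 10% of the positive control, reached in at least 60% of replicates, without over 20% cell loss; inconclusive = no rule given, readout overlaps actives, possibly toxicity-flagged; inactive = the rest, including those meeting only one limit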
# Target sequence (P16581 whole entry, looked up): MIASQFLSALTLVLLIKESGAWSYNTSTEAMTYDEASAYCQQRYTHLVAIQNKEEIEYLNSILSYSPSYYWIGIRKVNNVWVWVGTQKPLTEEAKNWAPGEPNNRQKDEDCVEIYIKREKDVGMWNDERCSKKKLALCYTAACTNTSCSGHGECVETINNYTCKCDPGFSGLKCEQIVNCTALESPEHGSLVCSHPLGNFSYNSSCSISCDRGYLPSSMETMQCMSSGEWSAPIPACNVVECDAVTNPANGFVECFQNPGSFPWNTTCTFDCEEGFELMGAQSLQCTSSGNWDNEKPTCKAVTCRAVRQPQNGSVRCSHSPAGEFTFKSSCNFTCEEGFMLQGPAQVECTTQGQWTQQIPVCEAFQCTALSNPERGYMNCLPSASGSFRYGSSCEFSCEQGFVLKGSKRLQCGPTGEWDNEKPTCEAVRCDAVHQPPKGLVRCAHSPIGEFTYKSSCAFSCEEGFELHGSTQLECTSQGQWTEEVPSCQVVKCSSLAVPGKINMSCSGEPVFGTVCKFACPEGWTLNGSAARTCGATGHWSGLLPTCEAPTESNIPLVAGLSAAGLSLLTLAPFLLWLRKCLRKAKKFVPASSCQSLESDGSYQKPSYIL
#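 System: HUVEC / Compound: single concentration / Signal: immunofluorescence imaging / Read-out: percent E-selectin-positive cells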
# Ecoli rRNA inh – selective bacterial rRNA inhibition in E. coli; GFP signal change (wild-type ribosome), % (concentration not given with the values); 350,000 compounds, 1.6% hits; E. coli WT GFP vs humanized-ribosome RFP mutants, fluorescence, 24 h; hits give low values; DMSO median 0, no signal -100;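 active = significant combined selectivity score with lowered wild-type GFP, culture density cut under 30%, mutant RFP and density less affected; inactive = any of these conditions unmet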
# Numbers without * were called inactive; ? = inconclusive; . = not tested or not shown; ! = not active in a repeat; [ ] = remark or other dose.
SMILES,Cneo AK release,miR-122 sensor,DENV2 CPE,E-selectin induc,Ecoli rRNA inh
CCCN(C)C[C@@H]1Oc2ncc(-c3ccccc3)cc2C(=O)N([C@H](C)CO)C[C@@H]1C,-13.7,-6.4[16.7 µM],-6.5,89.8*,2.4
CCC(=O)N1C[C@@H](C)[C@@H](OC)CN(C)C(=O)c2cc(NC(=O)C3CCOCC3)ccc2OC[C@H]1C,-3.1,.,-3.6,-0.1,1.4
CCC(=O)N(C)C[C@H]1Oc2ncc(C3=CCCC3)cc2C(=O)N([C@@H](C)CO)C[C@@H]1C,-0.6,2.8[16.7 µM],-11.1,0.8,3.6
O=C(N/N=C/c1ccccc1C(F)(F)F)c1ccc(O)cc1,.,.,2.9,.,-29.1*
COc1ccc(S(=O)(=O)Nc2cccc3c2O[C@H](CN(C)Cc2ccc(C(=O)O)cc2)[C@H](C)CN([C@@H](C)CO)C3=O)cc1,.,-1.0[16.7 µM],.,-0.4,9.0
Cc1cccc(N2C(=S)NC3c4cc(Cl)ccc4OC2(C)C3C(=O)N(C)C)c1 (centres undefined),.,.,-2.7,3.8,-12.8
CN(Cc1ccccc1)N=Nc1nc[nH]c1C(N)=O,-0.1,-0.4,77.4*,0.5,7.5
COCC(=O)Nc1ccc2c(c1)C(=O)N(C)C[C@@H](OC)[C@H](C)CN(C(=O)NC(C)C)[C@@H](C)CO2,2.4,4.8[16.7 µM],-2.1,-0.2,4.2
CCCN1C[C@H](C)[C@@H](OC)CN(C)C(=O)c2cc(NS(C)(=O)=O)ccc2OC[C@H]1C,-2.9,-3.1[16.7 µM],.,-0.1,0.5
O=C(NCC1CCCO1)C(c1cccs1)N(Cc1cccs1)C(=O)Cn1nnc(-c2cccs2)n1 (centres undefined),-1.6,115.8*,.,.,.
O=Cc1cc(N=Nc2ccc(S(=O)(=O)O)cc2)ccc1O,.,.,-1.7,10.0,-20.4*
C[C@H]1CN([C@@H](C)CO)C(=O)c2ccccc2-c2ccccc2CO[C@H]1CN(C)Cc1ccc(C(F)(F)F)cc1,.,.,50.2*,-0.5,-3.6
C[C@@H]1CN([C@H](C)CO)C(=O)c2cc(NC(=O)Nc3ccc4c(c3)OCO4)ccc2O[C@@H](C)CCCCO[C@@H]1CN(C)C(=O)CCC(F)(F)F,-0.1,19.5[16.7 µM],-6.2,-0.3,1.1
Cc1ccc2ncccc2c1N,0.5,-4.4,-1.7,7.8,3.1
COc1ccc(S(=O)(=O)N(C)C[C@@H]2Oc3ccc(NS(=O)(=O)c4ccc(Cl)cc4)cc3CC(=O)N([C@@H](C)CO)C[C@@H]2C)cc1,1.5,-4.4[16.7 µM],63.8*,-0.2,0.6
C[C@@H]1CN([C@H](C)CO)C(=O)c2cc(NC(=O)Nc3ccccc3)ccc2O[C@@H](C)CCCCO[C@H]1CN(C)C(=O)c1ccccc1,2.2,-6.9[16.7 µM],?,.,-2.4
COc1ccc2c3c(n(C)c2c1)[C@H](CO)N(Cc1ccccc1F)CC31CCN(CC2CC2)CC1,.,.,5.7,0.5,0.4
O=C(Cc1cccnc1)N[C@@H]1CC[C@H](CCn2cc(-c3ccccc3F)nn2)O[C@@H]1CO,-1.2,.,44.8*,-2.0,1.9
C[C@H]1CN([C@@H](C)CO)C(=O)Cc2cc(NC(=O)c3ccncc3)ccc2O[C@H]1CN(C)C(=O)Nc1ccc(C(F)(F)F)cc1,0.3,13.8[16.7 µM],-9.1,32.9*,2.0
Cc1onc(-c2c(F)cccc2Cl)c1C(=O)Nc1ccccc1N1CCOCC1,-1.6,-5.7,-0.9,-0.1,-28.3*
CCC(=O)NCCc1nc2ccccc2n1CC(=O)c1ccccc1,-0.7,0.2,76.3*,0.1,-0.8
CN(C)CC(=O)N[C@@H]1CC[C@@H](CCn2cc(C3CCCC3)nn2)O[C@@H]1CO,-2.2,.,-4.3,-0.1,4.3
CCCCC1CCC(C(=O)Nc2ccccc2N2CCOCC2)CC1 (centres undefined),1.8,-4.3,-2.5,0.3,-0.2
N#C[C@H]1[C@H](c2ccc(C#Cc3ccccc3F)cc2)[C@H](CO)N1C(=O)C1CC1,-9.9,.,30.2*,-0.6,2.7
COc1cc(C2SCCS2)cc(Br)c1Oc1ncccc1[N+](=O)[O-],-2.0,6.2,-2.6,60.6*,6.1
SMILES,Cneo AK release,miR-122 sensor,DENV2 CPE,E-selectin induc,Ecoli rRNA inh
C[C@@H]1CN([C@@H](C)CO)C(=O)Cc2cc(NC(=O)CCCCCC(=O)Nc3ccccc3N)ccc2O[C@@H]1CN(C)C(=O)Nc1ccc2c(c1)OCO2,-0.5,-5.7[16.7 µM],-5.6,181.2*,3.1
NC1=NC(=O)/C(=C/c2ccc(Br)cc2)S1,0.2,-4.0,-2.3,.,-1.6
Cc1ccc(N(C(=O)Nc2ccccc2)C2=NCCC2)cc1,6.9,2.4,?,0.3,-9.3
CC(C)[C@H](NC(=O)c1ccc(Cl)c(Cl)c1)C(=O)N1CCC[C@H]1C(=O)NCCc1ccccc1Cl,.,.,23.3*,16.8,-29.0
CC(C)(C)S(=O)N1Cc2cc(C(=O)NCc3ccc4c(c3)OCO4)nc(-c3cccc(-c4cc5ccccc5o4)c3)c2[C@H]1CCO (some centres undefined),.,.,1.0,0.3,2.7
COc1ccc(CNC(=O)N(C)C[C@@H]2OCc3ccccc3-c3c(n(C)c4ccccc34)C(=O)N([C@@H](C)CO)C[C@@H]2C)cc1,.,.,-4.7,-6.2,-19.1*!
CCCNC(=O)N1CCC2(CC1)CN(C(C)=O)[C@H](CO)c1c2c2ccc(OC)cc2n1C,.,.,-11.9,-0.2,-1.2
Cc1ccc(NC(=O)Nc2ccc3c(c2)C(=O)N(C)[C@H]2CC[C@@H](CC(=O)O)O[C@@H]2CO3)cc1,1.2,-2.3[16.7 µM],-4.4,0.2,2.4
CC1CCC(NC(=O)CCN2C(=O)C3C4C=CC(C4)C3C2=O)CC1 (centres undefined),0.9,0.7,-2.2,177.1*,5.5
COc1ccc(CN(C)C[C@@H]2Oc3ccc(NS(C)(=O)=O)cc3CC(=O)N([C@@H](C)CO)C[C@@H]2C)cc1,.,-2.1[16.7 µM],.,.,0.6
OCC1(Cc2ccccc2)CCCN(Cc2cn[nH]c2-c2ccccc2)C1 (centres undefined),.,-1.9,-6.0,.,2.6
CC(=O)c1sc(N/N=C/c2cccc(O)c2)nc1C,-8.3,9.4,11.0,0.1,-20.7*
O=C(C[C@H]1CC[C@@H]2[C@H](COC[C@H](O)CN2Cc2cc(F)ccc2F)O1)NCc1ccc(Cl)cc1,3.4,-3.3[16.7 µM],0.8,0.0,-38.5
COc1ccc2c3c(n(C)c2c1)[C@@H](CO)N(CC1CC1)CC31CCN(C(=O)CN(C)C)CC1,.,.,6.0,-0.3,3.3
Cc1cc(C(=O)Nc2cccc3c2O[C@H](CN(C)Cc2ccc(C(F)(F)F)cc2)[C@@H](C)CN([C@@H](C)CO)C3=O)n(C)n1,3.5,82.5[16.7 µM],15.2,-13.4,-2.7
C[C@@H]1CN([C@H](C)CO)C(=O)c2cc(C#Cc3cccc(F)c3)cnc2O[C@H]1CN(C)C(=O)C1CCCCC1,4.2,-8.0[16.7 µM],5.5,-0.2,-6.7
O=C(CN(C1CCCCC1)S(=O)(=O)c1ccc(Cl)cc1)NCc1cccnc1,-0.9,100.2*,.,.,.
CN1C(=O)c2cc(NC(=O)c3cccs3)ccc2OC[C@@H]2O[C@@H](CC(=O)NCCN3CCCCC3)CC[C@H]21,-3.8,-83.3[16.7 µM],40.5*,0.0,3.7
COc1ccc(CCNC(=O)c2cc3c(=O)n4ccccc4nc3n(C3CCCCC3)c2=N)cc1OC,0.5,5.5,2.2,.,-19.5*
Fc1cccc(CN2C[C@@H]3N[C@H](C2)C3c2ccc(/C=C/c3ccccc3)cc2)c1 (some centres undefined),.,.,-25.7,-0.3,-55.2
